Active and inactive are the calls of the source.
Experiments:
SGC-7901 [1] = test: Induction of apoptosis in human SGC-7901 cells assessed as downregulation of Bcl-xl at 20 to 60 nM incubated for 48 hrs by Western blot analysis; type: functional, cell-based; conditions: dose 20-60 nM
Procedure, shortened: (§1)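 Western blot on MGC-803 and SGC-7901 cells given 20, 40 and 60 nM compound or DMSO for 48 h. Denatured lysates were run on SDS-PAGE and transferred to PVDF, then probed with primary and secondary antibodies to detect apoptosis-related proteins.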

SGC-7901 [2] = test: Inhibition of tubulin polymerization in human SGC-7901 cells assessed as increase in multiple nucleus formation at 20 to 60 nmol/L by DAPI staining based microscopic analysis; type: cell-based; conditions: dose 20-60 nmol/L
Procedure, shortened: (§2)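 Cells cultured in RPMI-1640 with 10% FBS at 37 °C, 5% CO2, treated 48 h with 20, 40 and 60 nM; stained for β-tubulin (green) and nuclei (blue) and examined by microscopy.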

MGC-803 [3] = test: Induction of apoptosis in human MGC-803 cells assessed as increase in PARP cleavage at 20 to 60 nM incubated for 48 hrs by Western blot analysis; type: functional, cell-based; conditions: dose 20-60 nM; procedure, shortened: as §1
MGC-803 [4] = test: Activation of Hippo signaling pathway in human […] cells assessed as increase in MST1/2 phosphorylation at 20 to 60 nM incubated for 48 hrs by Western blot analysis; type: cell-based; conditions: filed as activator, dose 20-60 nM
Procedure, shortened: (§3)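 Western blot on gastric cancer cells exposed to compound or DMSO at 20, 40 and 60 nM for 48 h. Cells were lysed, then the denatured lysates were separated by SDS-PAGE and transferred to PVDF. Membranes were blocked and probed with primary and then secondary antibodies. Hippo pathway proteins were detected.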

SGC-7901 [5] = test: Induction of apoptosis in human SGC-7901 cells assessed as fragmentation of cells at 20 to 60 nM; type: functional, cell-based; conditions: dose 20-60 nM
Procedure, shortened: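 Gastric cancer cells in RPMI-1640/10% FBS at 37 °C, 5% CO2, exposed to 20, 40 and 60 nM for 48 h; nuclear morphology (condensation, fragmentation) inspected after staining.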

MGC-803 [6] = test: Induction of apoptosis in human MGC-803 cells assessed as upregulation of Bak at 20 to 60 nM incubated for 48 hrs by Western blot analysis; type: functional, cell-based; conditions: dose 20-60 nM; procedure, shortened: as §1
MGC-803 [7] = test: Cytotoxicity against human MGC-803 cells harboring SiYAP assessed as increase in cell viability at 20 to 60 nM incubated for 48 hrs by MTT assay; type: cell-based; conditions: mgc-803, 48 h, 0.06 µM, dose 20-60 nM
MGC-803 [8] = test: Activation of Hippo signaling pathway in human […] cells assessed as downregulation of YAP at 20 to 60 nM incubated for 48 hrs by Western blot analysis; type: cell-based; conditions: filed as activator, dose 20-60 nM; procedure, shortened: as §3
SGC-7901 [9] = test: Induction of apoptosis in human SGC-7901 cells assessed as downregulation of XIAP at 20 to 60 nM incubated for 48 hrs by Western blot analysis; type: functional, cell-based; conditions: dose 20-60 nM; procedure, shortened: as §1
MGC-803 [10] = test: Induction of apoptosis in human MGC-803 cells assessed as upregulation of FADD at 20 to 60 nM incubated for 48 hrs by Western blot analysis; type: functional, cell-based; conditions: dose 20-60 nM; procedure, shortened: as §1
MGC-803 [11] = test: Induction of apoptosis in human MGC-803 cells assessed as early apoptotic cells at 20 nM incubated for 48 hrs by annexin V-FITC and PI staining based flow cytometry analysis (reference value: 2.9 %); type: functional
MGC-803 [12] = test: Induction of apoptosis in human MGC-803 cells assessed as late apoptotic cells at 40 nM incubated for 48 hrs by annexin V-FITC and PI staining based flow cytometry analysis (reference value: 4.1 %); type: functional
MGC-803 [13] = test: Induction of cell cycle arrest in human MGC-803 cells assessed as downregulation of CDK1 at 20 to 60 nM incubated for 48 hrs by Western blot analysis; type: functional, cell-based; conditions: dose 20-60 nM
Procedure, shortened: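 Cells grown in RPMI-1640 with 10% FBS, penicillin/streptomycin at 37 °C, 5% CO2. Exposure to 20, 40 or 60 nM for 48 h alongside DMSO control. Lysates denatured, resolved by SDS-PAGE, transferred to PVDF, blocked, then probed with primary and secondary antibodies.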

MGC-803 [14] = test: Induction of apoptosis in human MGC-803 cells assessed as downregulation of Bcl-xl at 20 to 60 nM incubated for 48 hrs by Western blot analysis; type: functional, cell-based; conditions: dose 20-60 nM; procedure, shortened: as §1
SGC-7901 [15] = test: Induction of apoptosis in human SGC-7901 cells assessed as downregulation of Mcl-1 at 20 to 60 nM incubated for 48 hrs by Western blot analysis; type: functional, cell-based; conditions: dose 20-60 nM; procedure, shortened: as §1
SGC-7901 [16] = test: Activation of Hippo signaling pathway in human SGC-7901 cells assessed as downregulation of YAP at 20 to 60 nM incubated for 48 hrs by Western blot analysis; type: cell-based; conditions: filed as activator, dose 20-60 nM; procedure, shortened: as §3
MGC-803 [17] = test: Inhibition of tubulin polymerization in human MGC-803 cells assessed as decrease in microtubule formation at 20 to 60 nmol/L by DAPI staining based microscopic analysis; type: cell-based; conditions: dose 20-60 nmol/L; procedure, shortened: as §2
SGC-7901 [18] = test: Induction of apoptosis in human SGC-7901 cells assessed as downregulation of c-IAP1 at 20 to 60 nM incubated for 48 hrs by Western blot analysis; type: functional, cell-based; conditions: dose 20-60 nM; procedure, shortened: as §1
SGC-7901 [19] = test: Inhibition of tubulin polymerization in human SGC-7901 cells assessed as decrease in microtubule formation at 20 to 60 nmol/L by DAPI staining based microscopic analysis; type: cell-based; conditions: dose 20-60 nmol/L; procedure, shortened: as §2
MGC-803 [20] = test: Activation of Hippo signaling pathway in human […] cells assessed as decrease in Bcl-2 expression incubated for 48 hrs by Western blot analysis; type: cell-based; conditions: filed as activator, dose 20-60 nM; procedure, shortened: as §3
MGC-803 [21] = test: Induction of apoptosis in human MGC-803 cells assessed as early apoptotic cells at 60 nM incubated for 48 hrs by annexin V-FITC and PI staining based flow cytometry analysis (reference value: 2.9 %); type: functional
SGC-7901 [22] = test: Activation of Hippo signaling pathway in human SGC-7901 cells assessed as increase in MST1/2 phosphorylation at 20 to 60 nM incubated for 48 hrs by Western blot analysis; type: cell-based; conditions: filed as activator, dose 20-60 nM; procedure, shortened: as §3
PC-3 = test: Antiproliferative activity against human PC-3 cells assessed as reduction in cell viability incubated for 48 hrs by MTT assay; type: functional, cell-based; conditions: PC-3, 48 h
Procedure, shortened: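 MTT assay. 5,000 cells per well in RPMI-1640 with 10% FBS and penicillin/streptomycin at 37 °C, 5% CO2. Compound added 24 h after seeding and left for 48 h. MTT was then added for 4 h at 37 °C, formazan dissolved in DMSO and absorbance read at 490 nm. IC50 calculated from three independent experiments.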

SGC-7901 [23] = test: Induction of apoptosis in human SGC-7901 cells assessed as early apoptotic cells at 60 nM incubated for 48 hrs by annexin V-FITC and PI staining based flow cytometry analysis (reference value: 1.4 %); type: functional
MGC-803 [24] = test: Induction of apoptosis in human MGC-803 cells assessed as fragmentation of cells at 20 to 60 nM; type: functional, cell-based; conditions: dose 20-60 nM
SGC-7901 [25] = test: Activation of Hippo signaling pathway in human SGC-7901 cells assessed as decrease in Bcl-2 expression incubated for 48 hrs by Western blot analysis; type: cell-based; conditions: filed as activator, dose 20-60 nM; procedure, shortened: as §3
SGC-7901 [26] = test: Inhibition of tubulin polymerization in human SGC-7901 cells assessed as decrease in filamentous structure at 20 to 60 nmol/L by DAPI staining based microscopic analysis; type: cell-based; conditions: dose 20-60 nmol/L; procedure, shortened: as §2
MGC-803 [27] = test: Induction of apoptosis in human MGC-803 cells assessed as downregulation of c-IAP1 at 20 to 60 nM incubated for 48 hrs by Western blot analysis; type: functional, cell-based; conditions: dose 20-60 nM; procedure, shortened: as §1

COc1ccc(CN(C(=O)CSc2nc3ccccc3s2)c2cc(OC)c(OC)c(OC)c2)cc1O
Non-Toxic: Activity (MGC-803 [7])
2110 nM: IC50 (PC-3)
4.4%: Activity (MGC-803 [11])
active: Activity (SGC-7901 [1]) | Activity (SGC-7901 [2]) | Activity (MGC-803 [3]) | Activity (MGC-803 [4]) | Activity (SGC-7901 [5]) | Activity (MGC-803 [6]) | Activity (MGC-803 [8]) | Activity (SGC-7901 [9]) | Activity (MGC-803 [10]) | Activity (MGC-803 [13]) | Activity (MGC-803 [14]) | Activity (SGC-7901 [15]) | Activity (SGC-7901 [16]) | Activity (MGC-803 [17]) | Activity (SGC-7901 [18]) | Activity (SGC-7901 [19]) | Activity (MGC-803 [20]) Dose-dependent effect | Activity (SGC-7901 [22]) | Activity (MGC-803 [24]) | Activity (SGC-7901 [25]) Dose-dependent effect | Activity (SGC-7901 [26]) | Activity (MGC-803 [27])
43%: Activity (MGC-803 [21])
19.1%: Activity (SGC-7901 [23])
10.1%: Activity (MGC-803 [12])
